From PubChem BioAssay
The sample as a whole holds a higher share of hits than the screen did.
ABCG2 block: human ABCG2 inhibition, ABCB1 as counter-screen. Q9UNQ0. IgMXP3 cells, JC-1 efflux, flow cytometry. inhibition, % at 6.6 µM. actives 0.1% (n = 190,000). AID 1325;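 active = inhibition above 80%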
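Assay system – ABCG2 IgMXP3 and barcoded ABCB1 CCRF-Adr cell mix · Input – 3 million cells/mL in well · Reagent – JC-1 fluorescent substrate · Compound – single test compound dose, 6.6 µM final · Timing – 10 min exposure at 25 °C with rotation, no wash · Detection – flow cytometry of retained JC-1 fluorescence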
ROMK mod: modulators of human ROMK potassium channel; P48048; Tet-inducible ROMK, thallium flux fluorescence; actives lie on both sides; B-score at 10 µM; actives 2% (n = 130,000);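 active = signal ratio slope over the read window, or its plate-corrected B-score, at least 3 SD from the plate mean, either direction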;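 also: B-score of the F/F0 ratio slope over 7 to 12 s after thallium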
Target sequence (P48048 whole entry, looked up): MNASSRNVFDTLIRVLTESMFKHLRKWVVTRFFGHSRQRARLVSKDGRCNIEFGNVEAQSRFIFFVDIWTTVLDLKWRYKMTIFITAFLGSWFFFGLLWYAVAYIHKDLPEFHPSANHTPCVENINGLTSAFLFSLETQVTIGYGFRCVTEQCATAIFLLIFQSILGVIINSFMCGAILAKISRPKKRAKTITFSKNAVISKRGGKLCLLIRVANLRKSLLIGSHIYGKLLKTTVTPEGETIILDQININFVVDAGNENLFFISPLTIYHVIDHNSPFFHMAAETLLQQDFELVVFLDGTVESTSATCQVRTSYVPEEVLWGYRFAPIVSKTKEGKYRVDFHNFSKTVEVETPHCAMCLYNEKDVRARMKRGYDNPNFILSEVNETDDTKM
Biofilm kill mix: mixtures killing C. albicans biofilm; inhibition, % at 7.6 µM; actives 0.02% (n = 120,000); C. albicans biofilm persisters + clotrimazole, fluorescence viability; primary screen in compound mixtures of four per well;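 also: compounds exposed to preformed 24 h biofilms for 48 h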
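Test system: C. albicans biofilms. Buffer or medium: RPMI/MOPS medium, pH 7.0. Timing: 48 h compound exposure at 37 °C. Technique: Alamar Blue fluorescence. Evaluation: percent inhibition of biofilm viability.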
TRPML3 ag: human mucolipin-3 channel agonism; HEK293 TRPML3-YFP, Fluo-8 calcium fluorescence; 100% = the carbachol control signal; activation, % at 3 µM; Q8TDD5; actives 0.29% (n = 220,000);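 active = activation above its plate's cutoff, the mean activation of the plate's test wells plus 3 SD, cut at about 12% in these data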
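Test system: TRPML3-YFP stable HEK293 cells. Doses: single point at 3 µM. Incubation: dye loading 1 h 37 °C then 30 min ambient, 125 s read. Signal: Fluo-8 calcium dye fluorescence, ex 470-495, em 515-575 nm. Measure: percent activation from peak-to-basal fluorescence ratio, scaled between DMSO and carbachol.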
zfTRPN1 agonist: zebrafish TRPN1 (NompC) channel agonism | HEK293 zebrafish TRPN1-YFP, Fluo-8 calcium fluorescence; 100% = response to 87 µM carbachol | activation, % at 3 µM | actives 0.18% (n = 220,000) | AID 1424;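 active = activation above its plate's cutoff, the mean activation of test wells on that plate plus 3 SD, cut at about 19% in these data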
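Assay system: Zebrafish TRPN1-YFP in HEK293 cells | Incubation: Dye loading 1 h at 37 °C, then 30 min room temperature | Measured by: Kinetic Fluo-8 fluorescence, ex 470-495, em 515-575 nm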
ABCB1 inh: inhibitors of human ABCB1 transporter, ABCG2 counter-screen. P08183. CCRF-Adr cells, JC-1 efflux, flow cytometry. inhibition, % at 6.6 µM. actives 0.067% (n = 190,000). AID 1326; in the data active = inhibition above about 40%;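 also: higher value means more JC-1 retained so stronger ABCB1 efflux block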
TRPN1 counter: activates zebrafish TRPN1, counter-screen for TRPML3 agonists. AID 1525. actives 10% (n = 310). activation, % at 3 µM. shares compounds with TRPML3 ag. HEK293 zebrafish TRPN1-YFP, Fluo-8 calcium fluorescence; scaled: carbachol wells 100%, DMSO wells 0%;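 active = mean activation over replicates above a set limit taken from the earlier TRPN1 channel primary screen, cut at about 19% in these data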
TRPML3 ag conf: confirmation of human TRPML3 channel agonists | actives 80% (n = 310) | shares compounds with TRPML3 ag | activation, % at 3 µM | HEK293 TRPML3-YFP, Fluo-8 calcium fluorescence; 100% set by carbachol, 0% by DMSO;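 active = activation above a set limit derived from the earlier primary screen, cut at about 12% in these data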
A number is an active result.

`CC(=O)Nc1cccc(-n2nnc(SCC(=O)c3ccccc3)n2)c1` gave Biofilm kill mix inactive, TRPML3 ag inactive and zfTRPN1 agonist inactive.
Screening Cc1cc(C(C)c2ccccc2)c(O)c(CN2CCOCC2)c1C (centres undefined) returned ABCG2 block inactive, TRPML3 ag 15.7, zfTRPN1 agonist inactive, ABCB1 inh inactive, TRPN1 counter inactive and TRPML3 ag conf 33.2.
`Cc1ccc(S(=O)(=O)N2C(=S)SCC2(C)C)cc1` gave ABCG2 block inactive, TRPML3 ag 27.8, zfTRPN1 agonist inactive, ABCB1 inh inactive, TRPN1 counter inactive and TRPML3 ag conf 46.6.
C=CCOc1ccc2c(c1)c(S(=O)(=O)c1ccc(C)cc1)cn2COC was read as ABCG2 block inactive, TRPML3 ag 126.7, zfTRPN1 agonist inactive, ABCB1 inh inactive, TRPN1 counter inactive and TRPML3 ag conf 138.9.
Screening COc1cc(C(=O)NNC(=S)NC(=O)c2ccc(Cl)cc2)cc(OC)c1OC returned ABCG2 block inactive, ROMK mod inactive, Biofilm kill mix inactive, TRPML3 ag 12.7, zfTRPN1 agonist inactive, ABCB1 inh inactive, TRPN1 counter 44.2 and TRPML3 ag conf 36.0.
`COc1cccc(NC(=O)COC(=O)c2nc3nccc(C)n3n2)c1` gave ABCG2 block inactive, TRPML3 ag inactive, zfTRPN1 agonist inactive and ABCB1 inh inactive.
COc1ccc(C(=O)CSc2nnn(-c3cccc(NC(C)=O)c3)n2)cc1 was read as Biofilm kill mix inactive, TRPML3 ag 12.2, zfTRPN1 agonist inactive, TRPN1 counter inactive and TRPML3 ag conf 21.3.
Screening COc1ccc(C(=O)NC(=S)NNC(=O)c2c(-c3ccccc3)noc2C)cc1OC returned Biofilm kill mix inactive, TRPML3 ag 19.4, zfTRPN1 agonist inactive, TRPN1 counter inactive and TRPML3 ag conf 24.1.
CN(C)c1ncc(S(=O)(=O)c2ccccc2)c(-c2ccc(Cl)cc2Cl)n1 was read as ABCG2 block inactive, TRPML3 ag 58.1, zfTRPN1 agonist inactive, ABCB1 inh inactive, TRPN1 counter inactive and TRPML3 ag conf 81.9.
Screening O=C(C[n+]1cccc(O)c1)Nc1ccc(Br)cc1 returned ABCG2 block inactive, ROMK mod inactive, Biofilm kill mix inactive, TRPML3 ag inactive, zfTRPN1 agonist inactive and ABCB1 inh inactive.
For Cc1cccc(Cl)c1NC(=O)N1CCCN(c2ncccc2[N+](=O)[O-])CC1 the results were Biofilm kill mix inactive, TRPML3 ag inactive and zfTRPN1 agonist inactive.
For CN(C)c1ncc(S(=O)(=O)c2ccc(Cl)cc2)c(-c2ccc(Cl)cc2Cl)n1 the results were ABCG2 block inactive, TRPML3 ag inactive, zfTRPN1 agonist inactive and ABCB1 inh inactive.
`CN(CC(=O)O/N=C(\N)c1cccc([N+](=O)[O-])c1)S(=O)(=O)c1ccccc1` gave ABCG2 block inactive, ROMK mod inactive, TRPML3 ag 95.5, zfTRPN1 agonist inactive, ABCB1 inh inactive, TRPN1 counter inactive and TRPML3 ag conf 36.4.
COc1ccc(C(=O)C2CCCN(C(=O)c3ccoc3C)C2)cc1F (centres undefined) was read as Biofilm kill mix inactive, TRPML3 ag inactive and zfTRPN1 agonist inactive.
O=C(Nc1cc(S(=O)(=O)N2CCOCC2)ccc1N1CCOCC1)c1ccc(Cl)nc1 was read as Biofilm kill mix inactive, TRPML3 ag inactive and zfTRPN1 agonist inactive.
Screening Cc1cc(NC(=O)COC(=O)C(Cc2ccccc2)NC(=O)c2ccco2)no1 (centres undefined) returned ABCG2 block inactive, TRPML3 ag 18.1, zfTRPN1 agonist inactive, ABCB1 inh inactive, TRPN1 counter 21.6 and TRPML3 ag conf 23.8.
`COC(=O)c1[nH]c2c(c1C)C(=O)CC(c1cccs1)C2` (centres undefined) gave ABCG2 block inactive, TRPML3 ag 25.7, zfTRPN1 agonist inactive, ABCB1 inh inactive, TRPN1 counter inactive and TRPML3 ag conf inactive.
For NC(=O)c1ccccc1NC(=S)NC(=O)CCc1ccccc1 the results were ABCG2 block inactive, ROMK mod inactive, Biofilm kill mix inactive, TRPML3 ag inactive, zfTRPN1 agonist inactive and ABCB1 inh inactive.
`ClC(/C=N/n1cnnc1)=C/c1ccccc1` gave Biofilm kill mix inactive, TRPML3 ag inactive and zfTRPN1 agonist inactive.
Screening CC(C)CN(C(=O)C(c1ccccc1)c1ccccc1)c1c(N)n(CC(C)C)c(=O)[nH]c1=O returned ABCG2 block inactive, ROMK mod inactive, Biofilm kill mix inactive, TRPML3 ag inactive, zfTRPN1 agonist inactive and ABCB1 inh inactive.
For CCC1CCCCN1S(=O)(=O)c1ccccc1[N+](=O)[O-] (centres undefined) the results were ABCG2 block inactive, ROMK mod inactive, Biofilm kill mix inactive, TRPML3 ag 21.6, zfTRPN1 agonist inactive, ABCB1 inh inactive, TRPN1 counter inactive and TRPML3 ag conf 21.9.
For CC(C)c1ccc(OCC(=O)NC2=NCCS2)cc1 the results were ABCG2 block inactive, ROMK mod inactive, Biofilm kill mix inactive, TRPML3 ag inactive, zfTRPN1 agonist inactive and ABCB1 inh inactive.
For O=C(NCc1cccnc1)C(=O)NCC1OCCN1S(=O)(=O)c1ccc(F)cc1 (centres undefined) the results were ABCG2 block inactive, ROMK mod inactive, Biofilm kill mix inactive, TRPML3 ag inactive, zfTRPN1 agonist inactive and ABCB1 inh inactive.
Screening COc1cnc(-c2ccccc2)[nH]c1=O returned ABCG2 block inactive, Biofilm kill mix inactive, TRPML3 ag inactive, zfTRPN1 agonist inactive and ABCB1 inh inactive.
Cc1ccc(/C=N/NC(=O)CNC(=O)c2cccs2)o1 was read as ABCG2 block inactive, ROMK mod inactive, Biofilm kill mix inactive, TRPML3 ag inactive, zfTRPN1 agonist inactive and ABCB1 inh inactive.
Screening Cc1ccc(-c2nc3ccccc3nc2NN)cc1 returned Biofilm kill mix inactive, TRPML3 ag inactive and zfTRPN1 agonist inactive.
O=C(Nc1cccc(-c2cn3cccnc3n2)c1)c1ccco1 was read as ABCG2 block inactive, TRPML3 ag inactive, zfTRPN1 agonist inactive and ABCB1 inh inactive.
Cc1ccc(CN2C(=O)N/C(=C\c3ccc(N4CCOCC4)cc3)C2=O)cc1 was read as ABCG2 block inactive, ROMK mod inactive, Biofilm kill mix inactive, TRPML3 ag inactive, zfTRPN1 agonist inactive and ABCB1 inh inactive.
